Data: ChEMBL document CHEMBL3779832, “Discovery of novel pyrrole-based scaffold as potent and orally bioavailable free fatty acid receptor 1 agonists for the treatment of type 2 diabetes” (Bioorg Med Chem, 2016)
Calls of active or inactive are those of the source. The calls are words filed in the database; no cut-off is given here.

How the values were obtained:
[1] = target: T1, Free fatty acid receptor 1 (Homo sapiens, UniProt O14842); test: Agonist activity at human FFA1 expressed in CHO cells assessed as intracellular Ca2+ level at 100 nM measured for 90 secs by Fluo-4 AM-based FLIPR assay; assay type: functional, cell-based
T1 sequence (O14842 whole entry): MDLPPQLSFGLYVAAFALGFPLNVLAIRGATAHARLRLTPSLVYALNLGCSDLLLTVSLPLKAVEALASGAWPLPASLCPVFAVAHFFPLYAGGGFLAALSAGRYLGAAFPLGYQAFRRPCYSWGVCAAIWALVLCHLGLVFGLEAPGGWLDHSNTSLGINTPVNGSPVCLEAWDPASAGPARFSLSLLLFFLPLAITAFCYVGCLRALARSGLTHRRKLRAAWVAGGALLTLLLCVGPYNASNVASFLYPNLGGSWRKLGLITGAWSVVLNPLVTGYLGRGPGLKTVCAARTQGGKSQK
Outline: (§1)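 CHO cells stably expressing human FFA1 (NM_005303), 15K cells/well, cultured overnight at 37 °C in 5% CO2. Cells were washed with HBSS, then loaded for 60 min at 37 °C with Fluo 4-AM 2.5 μg/mL, fatty acid-free BSA 0.1% and probenecid 2.5 mmol/L. Single screening concentration added and Ca2+ flux read on FLIPR Tetra for 90 s. Activity = (A−B)/(C−B)×100 against vehicle (B) and 10 μM γ-linolenic acid (C). Mean of three independent experiments.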

[2] = target: T1, Free fatty acid receptor 1; test: Agonist activity at human FFA1 expressed in CHO cells assessed as intracellular Ca2+ level measured for 90 secs by Fluo-4 AM-based FLIPR assay; assay type: functional, cell-based
Outline: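 Calcium flux in CHO cells stably expressing human FFA1, plated at 15K cells/well overnight, loaded 60 min at 37 °C with Fluo 4-AM (2.5 μg/mL), 0.1% fatty acid-free BSA and 2.5 mmol/L probenecid. Various concentrations added and read by FLIPR for 90 s. Response normalised to vehicle and 10 μM γ-linolenic acid. EC50 from concentration–response fit, mean of three independent determinations.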

Mus musculus [3] = test: Decrease in plasma glucose level in po dosed ICR mouse administered as single dose 30 mins prior to glucose challenge measured up to 120 mins by OGTT; assay type: functional, organism-based
Outline: (§2)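 Male ICR mice, 10 weeks old, fasted 12 h and randomized (n = 6/group). Single oral dose in 0.5% CMC (10 mL/kg), followed 30 min later by oral glucose 3 g/kg as a 30% solution. Tail-vein blood at −30, 0, 15, 30, 45, 60 and 120 min, glucose read with test strips. Mean ± SEM, two-tailed Student's t-test against vehicle.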

Mus musculus [4] = test: Toxicity in ICR mouse assessed as hypoglycemic effect at 80 mg/kg, po measured up to 180 mins; assay type: organism-based; details: in vivo, 3 h
Outline: (§3)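 Normal male ICR mice, 10 weeks, fasted overnight (12 h), n = 6 per group. Single oral dose in 0.5% CMC vehicle, no glucose load. Tail-tip blood glucose by test strips at 0, 30, 60, 90, 120 and 180 min after dosing. Mean ± SEM for six animals, Student's t-test.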

Mus musculus [5] = test: Antihyperglycemic activity in STZ-induced type 2 diabetic C57BL/6 mouse model at 20 mg/kg, po administered as single dose 30 mins prior to glucose challenge measured up to 120 mins by OGTT; assay type: functional, organism-based
Outline: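 Male C57BL/6 mice fed 45%-fat diet for 4 weeks, given STZ 80 mg/kg i.p., then kept on high-fat diet another 4 weeks; fasting glucose ≥11.1 mmol/L counted as diabetic. After a 12 h fast, n = 6/group, oral dose in 0.5% CMC, then 2 g/kg glucose (20% solution) orally 30 min later. Tail blood at −30, 0, 15, 30, 45, 60, 120 min, read with glucose strips.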

[6] = target: T1, Free fatty acid receptor 1; test: Agonist activity at human FFA1 expressed in CHO cells assessed as intracellular Ca2+ level at 300 nM measured for 90 secs by Fluo-4 AM-based FLIPR assay; assay type: functional, cell-based; outline: as §1
Mus musculus [7] = test: Decrease in plasma glucose level in ICR mouse at 20 mg/kg, po administered as single dose 30 mins prior to glucose challenge measured up to 120 mins by OGTT; assay type: functional, organism-based; outline: as §2
Mus musculus [8] = test: Toxicity in ICR mouse assessed as hypoglycemic effect at 15 mg/kg, po measured up to 180 mins; assay type: organism-based; details: in vivo, 3 h; outline: as §3

Activity [1] [%]	Activity [6] [%]	SMILES	other results
63.8	–	COc1ccc(COc2ccc3c(c2)OCC3CC(=O)O)cc1-n1c(C)ccc1C (stereo unspecified)	EC50 [2]: 34.7 nM; Activity (Mus musculus [3]): Dose-dependent effect; Activity (Mus musculus [4]): Non-toxic; Activity (Mus musculus [5]): Active
59.9	71.3	Cc1ccc(C)n1-c1cccc(COc2ccc3c(c2)OCC3CC(=O)O)c1 (stereo unspecified)	EC50 [2]: 46.9 nM
28.6	41.9	O=C(O)CC1COc2cc(OCc3cccc(-n4cccc4)c3)ccc21 (stereo unspecified)	–
–	–	Cc1cc(OCCCS(C)(=O)=O)cc(C)c1-c1cccc(COc2ccc3c(c2)OC[C@H]3CC(=O)O)c1	Activity (Mus musculus [7]): Active; Activity (Mus musculus [5]): Active
25.7	–	Cc1cc(C(=O)N(C)C)c(C)n1-c1cccc(COc2ccc3c(c2)OCC3CC(=O)O)c1 (stereo unspecified)	–
43.7	56.3	O=C(O)CC1COc2cc(OCc3cccc(N4CCCC4)c3)ccc21 (stereo unspecified)	–
34.6	50.3	O=C(O)CC1COc2cc(OCc3cccc(N4CCCCC4)c3)ccc21 (stereo unspecified)	–
31.7	–	COCc1cc(C)n(-c2cccc(COc3ccc4c(c3)OCC4CC(=O)O)c2)c1C (stereo unspecified)	–
41.2	55.7	O=C(O)CC1COc2cc(OCc3cccc(N4CCOCC4)c3)ccc21 (stereo unspecified)	–
54.6	–	CCOc1ccc(COc2ccc3c(c2)OCC3CC(=O)O)cc1-n1c(C)ccc1C (stereo unspecified)	EC50 [2]: 61.2 nM
40.8	–	Cc1ccc(C)n1-c1cc(COc2ccc3c(c2)OCC3CC(=O)O)ccc1OCc1ccccc1 (stereo unspecified)	–
8.28	25.9	O=C(O)CC1COc2cc(OCc3cccc(N4CCS(=O)(=O)CC4)c3)ccc21 (stereo unspecified)	–
–	–	COc1ccc(Cl)cc1C(=O)NCCc1ccc(S(=O)(=O)NC(=O)NC2CCCCC2)cc1 [GLYBURIDE]	Activity (Mus musculus [8]): Toxic
38.2	52.2	O=C(O)CC1COc2cc(OCc3cccc(N4CCSCC4)c3)ccc21 (stereo unspecified)	–
62.6	74.4	Cc1cccc(C)c1-c1cccc(COc2ccc3c(c2)OCC3CC(=O)O)c1 (stereo unspecified)	EC50 [2]: 38.4 nM
